From PubChem BioAssay
Results filed as inconclusive are left out. Calls of active or inactive are those of the source.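 Rule for the calls, unless noted: active = viability at or below 27.92% in each of two runs, the all-compound median minus 4 SD; inconclusive = no clear call, values can overlap the other calls; inactive = the rest.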

Tests used:
[1] = OD615 S. cerevisiae growth inhibition, permissive medium, pilot counter-assay, permissive growth control for S. cerevisiae lifespan shortening project (AID 705;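 active = growth inhibition above 25% in both replicates, a cutoff set 3 SD above the mean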); conditions: OD615, 24 h, at 10 µM, active compounds read high
Procedure, shortened: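 System: Engineered DeaD yeast | Buffer or medium: SC raffinose/galactose permissive medium | Incubation: Cells pre-grown 4 h, then 24 h compound exposure, 30 °C humidified | Measured by: Absorbance (optical density) at 615 nm | Read-out: Reduction in yeast growth (OD615)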

[2] = Restrictive medium S. cerevisiae growth inhibition, OD615, pilot screen of yeast lifespan reduction project, restrictive growth control (AID 706;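 active = growth inhibition above a set limit, 3 SD over mean compound inhibition, in both replicates, cut at about 43% in these data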;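 note: modified DeaD lifespan yeast strain shifted to restrictive glucose medium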); conditions: OD615, 48 h, at 10 µM, active compounds read high
Procedure, shortened: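 Material: modified S. cerevisiae; Medium: glucose-based CSMM-D restrictive medium; Compound dosing: one concentration, 10 µM final, 0.25% DMSO; Incubation: 48 h compound exposure at 30 °C; Measured by: OD615.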

[3] = viability gain of MRP-1-high H69AR cells under doxorubicin, pilot screen, MRP-1 activator project, CellTiter-Glo, duplicate (AID 807;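 active = viability increase at or above a cutoff of the median across tested compounds plus 3 SD, cut at about 8.5% in these data, passing the limit was not always enough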;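 note: compound pretreatment 18-22 h then 72 h combined with doxorubicin; 0% = doxorubicin alone and 100% = vehicle without doxorubicin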); conditions: H69AR viability with doxorubicin, CellTiter-Glo luminescence; at 10 µM; active compounds read high
[4] = growth suppression of beta-catenin knockout HCT116, pilot screen, human colon tumor cells (AID 823;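 active = cell viability at or below a set limit in both duplicate runs, the limit being the all-compound median minus 4 SD, cut at about 23% in these data, passing the limit was not always enough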;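 note: 0% = wells killed by 20 µM Hyamine and 100% = untreated DMSO cell wells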); conditions: CellTiter-Glo, 60 h, at 10 µM, active compounds read low
[5] = growth suppression of PTEN-deleted HCT116, pilot screen, cell-based, HCT116 clonal line, CellTiter-Glo (AID 824); conditions: 60 h, at 10 µM, active compounds read low;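 note: 0% = 20 µM Hyamine control and 100% = vehicle cell control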
[6] = inhibitors of the yeast RAM network, pilot screen, dse1pr::URA3 reporter, 5-FOA selection (AID 869;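 active = inhibition over a set limit, the all-compound mean plus 3 SD, in both replicate runs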;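 note: 0% = DMSO wells with no growth and 100% = 10 µM 1-NA-PP1 with full growth; RAM network block rescues cells from 5-FOA so hits raise OD615 growth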); conditions: S. cerevisiae dse1pr::URA3 5-FOA growth, OD615, 2 d; at 10 µM; active compounds read high; strain carries analog-sensitive mutant Cbk1 kinase
[7] = RAM signaling pathway blockade in yeast – S. cerevisiae, Pdr1DBD-CYC8 efflux-inhibited sensitized strain, primary screen (AID 1298;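 active = RAM network inhibition above 8.4% in each of two replicates, 3 SD over the compound average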;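 note: 0% = DMSO untreated cells without growth and 100% = 10 µM 1-NA-PP1 full growth; higher means more yeast growth rescued from 5-FOA killing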); conditions: S. cerevisiae cbk1-as DSE1-URA3 strain, 5-FOA growth OD615, 2 d; at 50 µM; active compounds read high

COc1ccc(-c2cn3c(C)c(C(=O)N4CCN(c5ccccc5F)CC4)sc3n2)cc1
active: RAM network inhibition [7] 18.2%
inactive: growth inhibition [1] 2.91% | growth inhibition [2] -0.695% | viability increase [3] 0.81% | viability [4] 78.9% | viability [5] 78% | inhibition [6] 2.13%

CC(=O)Nc1nonc1-c1nc2ccccc2n1Cc1nnc(C)o1
inactive: growth inhibition [1] 3.66% | growth inhibition [2] 2.84% | viability increase [3] -3.32% | viability [4] 99.7% | viability [5] 97.1% | inhibition [6] 2.09% | RAM network inhibition [7] 1.99%

Cc1ccc(-n2c3c(cc(C(=O)N4CCN(C)CC4)c2=O)C(=O)CC(C)(C)C3)cc1
inactive: growth inhibition [1] -21.9% | growth inhibition [2] -9.49% | viability increase [3] 0.41% | viability [4] 101% | viability [5] 96.6% | inhibition [6] 1.48% | RAM network inhibition [7] 2.1%

Cc1ccc(Cl)cc1NC(=O)COC(=O)C1CCCC1
inactive: growth inhibition [1] -22% | growth inhibition [2] -14.1% | viability increase [3] -0.05% | viability [4] 99.1% | viability [5] 94.4% | inhibition [6] 1.32% | RAM network inhibition [7] 1.69%

CCCCCn1c(CNC(C)=O)nc2ccccc21
inactive: growth inhibition [1] -11.1% | growth inhibition [2] -13.2% | viability increase [3] 0.03% | viability [4] 93.5% | viability [5] 97.7% | inhibition [6] 0.54% | RAM network inhibition [7] 7.59%

CCNc1nc2c(c(=O)[nH]c(=O)n2C)n1Cc1ccc(F)cc1
inactive: growth inhibition [1] -8.34% | growth inhibition [2] -8.31% | viability increase [3] -3.05% | viability [4] 99% | viability [5] 85.2% | inhibition [6] 0.035% | RAM network inhibition [7] 4.88%

CC(=O)n1c2ccccc2c2c1c1ccccc1n2C
inactive: growth inhibition [1] 10.6% | growth inhibition [2] 3.17% | viability increase [3] -4.83% | viability [4] 96% | viability [5] 82.6% | inhibition [6] 2.49% | RAM network inhibition [7] 2%

C=CCn1c(=O)/c(=C/c2cc(OC)c(OC)c(OC)c2)s/c1=C(/C#N)c1nc2ccccc2n1C
inactive: growth inhibition [1] -4.25% | growth inhibition [2] 8.29% | viability increase [3] -3.61% | viability [4] 46.3% | viability [5] 50.9% | inhibition [6] 3.67% | RAM network inhibition [7] 4.52%

Cc1ccc(N(CC(N)=O)C2SC(=O)N(C)C2=O)cc1 (configuration not stated)
inactive: growth inhibition [1] -11.9% | growth inhibition [2] -7.83% | viability increase [3] -2.96% | viability [4] 97.8% | viability [5] 102% | inhibition [6] 1.09% | RAM network inhibition [7] 3.14%

CCOCCCNC(=O)C(c1ccc(C)cc1)N1CCOCC1 (configuration not stated)
inactive: growth inhibition [1] -11.9% | growth inhibition [2] 2.48% | viability increase [3] -3.18% | viability [4] 93.2% | viability [5] 102% | inhibition [6] 1.84% | RAM network inhibition [7] 1.62%

COc1cccc(C(=O)Nc2ccc3nc(N4CCN(c5ncccn5)CC4)cc(C)c3c2)c1OC
inactive: growth inhibition [1] 12% | growth inhibition [2] -8.24% | viability increase [3] -5.36% | inhibition [6] 0.73% | RAM network inhibition [7] 4.05%
active: viability [4] 9.73% | viability [5] 12.8%

N=c1oc2ccccc2cc1-c1nc2ccccc2c(=O)[nH]1
inactive: growth inhibition [1] 2.5% | growth inhibition [2] 1.96% | viability increase [3] 2.52% | viability [4] 94.3% | viability [5] 96.3% | inhibition [6] 2% | RAM network inhibition [7] 4.24%

CC(=O)Nc1c(-c2ccccc2)nc2ncccn12
inactive: growth inhibition [1] -4.64% | growth inhibition [2] -5.57% | viability increase [3] -0.33% | viability [4] 108% | viability [5] 95.4% | inhibition [6] 2.77% | RAM network inhibition [7] 0.97%

O=C(NCCCNC(=O)c1ccco1)c1ccco1
inactive: growth inhibition [1] -0.405% | growth inhibition [2] 0.005% | viability increase [3] -2.35% | viability [4] 99.9% | viability [5] 107% | inhibition [6] -0.525% | RAM network inhibition [7] 0.16%

Cc1ccc(N2CCN(S(=O)(=O)c3ccc(F)cc3)CC2)c(C)c1
inactive: growth inhibition [1] -0.375% | growth inhibition [2] -15.2% | viability increase [3] -1.12% | viability [4] 66.6% | viability [5] 60.9% | inhibition [6] -0.44% | RAM network inhibition [7] 7.03%

Nc1cc(C(=O)c2cccs2)ccc1Cl
inactive: growth inhibition [1] -9.76% | growth inhibition [2] -0.475% | viability increase [3] -1.88% | viability [4] 90.9% | viability [5] 96.7% | inhibition [6] 0.165% | RAM network inhibition [7] 3.24%

Cn1c(Cn2c(=O)sc3ccccc32)nnc1SCC(N)=O
inactive: growth inhibition [1] -17.4% | growth inhibition [2] -3.94% | viability increase [3] 0.08% | viability [4] 110% | viability [5] 88% | inhibition [6] 1.82% | RAM network inhibition [7] 3.26%

O=C(O)c1cc(S(=O)(=O)N2CCCCCC2)c(Cl)cc1Cl
inactive: growth inhibition [1] -2.36% | growth inhibition [2] -0.81% | viability increase [3] -0.57% | viability [4] 90.4% | viability [5] 101% | inhibition [6] 1.18% | RAM network inhibition [7] 6.2%

CN1CCN(C(=O)C2CCC(CNS(=O)(=O)c3cccc4cccnc34)CC2)CC1 (configuration not stated)
inactive: growth inhibition [1] 4.4% | growth inhibition [2] 2.39% | viability increase [3] -0.86% | viability [4] 99% | viability [5] 100% | inhibition [6] 1.58% | RAM network inhibition [7] 0.46%

C=C(C)Cc1c(C)nc(-c2ccccc2)[nH]c1=O
inactive: growth inhibition [1] -14% | growth inhibition [2] -14.1% | viability increase [3] 0.87% | viability [4] 99.7% | viability [5] 98.5% | inhibition [6] 1.76% | RAM network inhibition [7] 1.46%

CCNc1nc(C)c2cc(Br)c(=O)n(CC)c2n1
inactive: growth inhibition [1] -2.64% | growth inhibition [2] -8.07% | viability increase [3] -6.29% | viability [4] 66.4% | viability [5] 64.6% | inhibition [6] 0.44% | RAM network inhibition [7] 7.93%

O=C(CCCCCn1c(=O)[nH]c2ccsc2c1=O)N1CCN(C2CCCCC2)CC1
inactive: growth inhibition [1] -5.63% | growth inhibition [2] -0.345% | viability increase [3] -1.81% | viability [4] 95.3% | viability [5] 92.3% | inhibition [6] 1.38% | RAM network inhibition [7] 3%

COc1ccccc1OCC(=O)Nc1ccc(S(=O)(=O)NC(C)=O)cc1
inactive: growth inhibition [1] -17% | growth inhibition [2] -5.72% | viability increase [3] 1.56% | viability [4] 89.2% | viability [5] 103% | inhibition [6] 0.645% | RAM network inhibition [7] 2.08%

Cc1cc(-c2ccco2)n(CC(=O)NCc2ccco2)n1
inactive: growth inhibition [1] -3.72% | growth inhibition [2] -9.28% | viability increase [3] -2.82% | viability [4] 100% | viability [5] 100% | inhibition [6] 0.355% | RAM network inhibition [7] 2.47%

CC(=O)Oc1ccc(C(=O)Nc2nccs2)cc1
inactive: growth inhibition [1] -7.33% | growth inhibition [2] -14.7% | viability increase [3] -4.75% | viability [4] 88.2% | viability [5] 80.3% | inhibition [6] 3.5% | RAM network inhibition [7] 0.1%

CC1(C)Cc2c(C#N)c(NC3CCCCC3)nc(-c3ccco3)c2CO1
inactive: growth inhibition [1] -15.4% | growth inhibition [2] -17.4% | viability increase [3] -6.33% | viability [4] 80.3% | viability [5] 76.3% | inhibition [6] 3.23% | RAM network inhibition [7] 0.53%

COc1ccc(OC)c2sc(NC(=O)c3ccc(Cl)s3)nc12
active: viability [4] 22% | viability [5] 13.8%
inactive: growth inhibition [1] -16.4% | growth inhibition [2] -10.6% | viability increase [3] -3.79% | inhibition [6] 3.47% | RAM network inhibition [7] 5.85%

Cc1ccnc(N2C(=O)c3ccccc3C2Nc2ccccc2Cl)c1 (configuration not stated)
inactive: growth inhibition [1] -15.2% | growth inhibition [2] -17.5% | viability increase [3] 2.73% | viability [4] 84.9% | viability [5] 92.5% | inhibition [6] 1.49% | RAM network inhibition [7] 12.8%

O=C(Nc1ccon1)c1cccc(C(F)(F)F)c1
inactive: growth inhibition [1] -9.21% | growth inhibition [2] -5.36% | viability increase [3] 2.41% | viability [4] 104% | viability [5] 101% | inhibition [6] 0.075% | RAM network inhibition [7] 0.62%

COc1ccc(OC)c2[nH]c(=O)c(CCNC(C)=O)cc12
inactive: growth inhibition [1] -6.6% | growth inhibition [2] 3.73% | viability increase [3] -0.39% | viability [4] 109% | viability [5] 104% | inhibition [6] 2.21% | RAM network inhibition [7] 1.88%

CCCCSc1nc(N)c(NC(=O)c2ccco2)c(=O)[nH]1
inactive: growth inhibition [1] -12.7% | growth inhibition [2] -14.2% | viability increase [3] -2% | viability [4] 101% | viability [5] 93.4% | inhibition [6] 1.58% | RAM network inhibition [7] 0.8%

CCCNC(=O)CS(=O)Cc1nc(-c2ccccc2C)oc1C (configuration not stated)
inactive: growth inhibition [1] -14.3% | growth inhibition [2] -5.72% | viability increase [3] 0.85% | viability [4] 94.2% | viability [5] 96.9% | inhibition [6] -0.325% | RAM network inhibition [7] 6.48%

O=S(=O)(Nc1ccc2nc(C(F)(F)F)[nH]c2c1)c1ccccc1
inactive: growth inhibition [1] -1.94% | growth inhibition [2] -0.635% | viability increase [3] 0.27% | viability [4] 85.5% | viability [5] 82% | inhibition [6] 0.97% | RAM network inhibition [7] 1.68%

Cn1ccnc1SC(=O)N1c2ccccc2Sc2ccccc21
inactive: growth inhibition [1] 0.525% | growth inhibition [2] 0.605% | viability increase [3] -0.9% | viability [4] 88.8% | viability [5] 91.4% | inhibition [6] 1.25% | RAM network inhibition [7] 3.37%

CCN1CCN(c2ncnc3c2sc(=S)n3-c2ccccc2)CC1
inactive: growth inhibition [1] 8.5% | growth inhibition [2] 11.5% | viability increase [3] -3.4% | viability [4] 85.4% | viability [5] 84.9% | inhibition [6] 1.73% | RAM network inhibition [7] -0.06%

CCCOc1ccc(C2c3c(oc4cc(C)c(C)cc4c3=O)C(=O)N2CCCN2CCOCC2)cc1 (configuration not stated)
inactive: growth inhibition [1] 8% | growth inhibition [2] 1.72% | viability increase [3] -2.28% | viability [4] 81.9% | viability [5] 89% | inhibition [6] 0.075% | RAM network inhibition [7] 0.73%
